Here are results for ten compounds from ChEMBL document CHEMBL1149768, “Novel Pd(II) complexes of 1-N-substituted 3-phenyl-2-pyrazoline derivatives and evaluation of antiamoebic activity” (Eur J Med Chem, 2008).

For this assay, the system named is Entamoeba histolytica. Nature of the assay: Antiamoebic activity against Entamoeba histolytica HM1 IMSS after 72 hrs by serial dilution method. It counts as functional, organism-based. In short, it runs like this: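 Compounds were dissolved in DMSO and diluted in medium to 1 mg/mL, then to 0.1 mg/mL, with two-fold serial dilutions in microplate wells. Metronidazole was the standard. Each well got 1.7 × 10⁴ trophozoites, was gassed with N₂ and held at 37 °C for 72 h. Plates were methanol-fixed, eosin-stained and solubilised in 0.1 N NaOH, and OD was read at 490 nm. IC50 came from linear regression of % inhibition versus log dose.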
As to `CC1CN(C(=S)NCc2ccccc2Cl)N=C1c1ccccc1` (stereo not given), half-maximal inhibition (IC50) was put at 4.62 µM.

The compound `CC(C)NC(=S)N1CC(C)C(c2ccccc2)=N1` (stereo not given) gave an IC50 of 15.2 µM. `CC(C)CNC(=S)N1CC(C)C(c2ccccc2)=N1` (stereo not given) registered an IC50 of 9.13 µM. Next, `CC1CN(C(N)=S)N=C1c1ccccc1` (stereo not given): 10.3 µM; `CC1CN(C(=S)NC2CCCCCCC2)N=C1c1ccccc1` (stereo not given): 2.32 µM; `CCCCNC(=S)N1CC(C)C(c2ccccc2)=N1` (stereo not given): 4.32 µM. `CC1CN(C(=S)N2CCN(c3ccccc3)CC2)N=C1c1ccccc1` (stereo not given): inhibition was half-maximal at 8.69 µM (IC50). Turning to `CC1CN(C(=S)NC2CCCCC2)N=C1c1ccccc1` (stereo not given), inhibition was half-maximal at 6.63 µM (IC50). Take `CC1CN(C(=S)NC2CCCC2)N=C1c1ccccc1` (stereo not given): half-maximal inhibition (IC50) required 8.75 µM.

On to `Cc1ccccc1NC(=S)N1CC(C)C(c2ccccc2)=N1` (stereo not given), for which the midpoint of inhibition, the IC50, lay at 4.57 µM.
